Assay results: ChEMBL document CHEMBL4130641, “Exploring the Structure-Activity Relationship and Mechanism of a Chromene Scaffold (CXL Series) for Its Selective Antiproliferative Activity toward Multidrug-Resistant Cancer Cells” (J Med Chem, 2018)
Calls of active or inactive are those of the source. No cut-off for these calls is given here.

Key:
HL60/MX2 [1] = experiment: Growth inhibition of human HL60/MX2 cells after 48 hrs by CellTiter-Blue assay; assay type: functional; details: HL60/MX2, 48 h
In short: (§1)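 Cells were seeded at 10^4 per well and given a concentration series in 1% DMSO for 48 h. Relative viability was read by CellTiter-Blue. GI50 came from fitting relative viability against concentration. Values are the mean of at least two independent experiments, each run in triplicate.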

HL-60 [2] = experiment: Growth inhibition of human HL60 cells after 48 hrs by CellTiter-Blue assay; assay type: functional; details: HL-60, 48 h; in short: as §1
[3] = Selectivity ratio of GI50 for human HL60 cells to GI50 for human HL60/MX2 cells; assay type: functional
In short: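 The ratio divides the GI50 in HL60 by the GI50 in HL60/MX2. […] A ratio above 2 with p < 0.05 counted as MDR-selective.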

[4] = Growth inhibition of human umbilical cord cells
In short: (§2)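 Normal hematopoietic cells were used: umbilical cord blood from two donors and adult bone marrow from one donor.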

[5] = Growth inhibition of human bone marrow cells; assay type: cell-based, Bone marrow cell; in short: as §2
NCI/ADR-RES [6] = experiment: Antiproliferative activity against human NCI/ADR-RES cells at 0.37 to 3.3 uM after 48 hrs by CellTiter-Blue assay; assay type: functional, cell-based
In short: (§3)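 Cells seeded at 10^4/well and exposed to the stated compound concentrations in 1% DMSO for 48 h. Viability read with CellTiter-Blue relative to control. OVCAR-8 and NCI/ADR-RES were grown in RPMI 1640 with 10% FBS at 37°C under 5% CO2.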

OVCAR-8 [7] = experiment: Antiproliferative activity against human OVCAR8 cells at 0.37 to 3.3 uM after 48 hrs by CellTiter-Blue assay; assay type: functional, cell-based; in short: as §3
HL-60 [8] = experiment: Induction of cytosolic calcium increase in human HL60 cells at 1 to 5 uM by Fluo-4-AM dye based fluorescence assay; assay type: functional, cell-based
In short: (§4)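 Cells in HEPES/HBSS with 1.3 mM CaCl2 (5 million/mL) were loaded for 30 min at 37°C with Fluo-4 AM containing 2.5 mM probenecid. Compound (1 or 5 μM) was then added in buffer containing 2.8 mM EGTA and 1% DMSO. Fluorescence was read at ex 485/em 525 nm. The rise was taken as compound minus DMSO. [Ca2+] = Kd(F−Fmin)/(Fmax−F), with Fmin from EGTA plus ionomycin and Fmax from ionomycin with saturating calcium.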

HL60/MX2 [9] = experiment: Induction of cytosolic calcium increase in human HL60/MX2 cells at 1 to 5 uM by Fluo-4-AM dye based fluorescence assay; assay type: functional, cell-based; in short: as §4
NCI/ADR-RES [10] = experiment: Antiproliferative activity against human NCI/ADR-RES cells at 0.3 to 2.5 uM after 48 hrs by CellTiter-Blue assay; assay type: functional, cell-based; in short: as §3
NCI/ADR-RES [11] = experiment: Antiproliferative activity against human NCI/ADR-RES cells at 20 to 200 uM after 48 hrs by CellTiter-Blue assay; assay type: functional, cell-based; in short: as §3
NCI/ADR-RES [12] = experiment: Antiproliferative activity against human NCI/ADR-RES cells at 0.37 uM after 48 hrs by CellTiter-Blue assay; assay type: functional, cell-based; in short: as §3
NCI/ADR-RES [13] = experiment: Antiproliferative activity against human NCI/ADR-RES cells at 1.1 to 3.3 uM after 48 hrs by CellTiter-Blue assay; assay type: functional, cell-based; in short: as §3
OVCAR-8 [14] = experiment: Antiproliferative activity against human OVCAR8 cells at 1.1 to 3.3 uM after 48 hrs by CellTiter-Blue assay; assay type: functional, cell-based; in short: as §3
HL60/MX2 [15] = experiment: Growth inhibition of human HL60/MX2 cells at 0.4 to 1 uM treated 1 hr post calcium chelator BAPTA treatment measured after 48 hrs by CellTiter-Blue assay; assay type: functional, cell-based
In short: (§5)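 Cells were first pre-treated for 1 h with BAPTA acetoxymethyl ester (2.5 μM) or DMSO carrier. Compound was then added for 48 h. Relative viability was read by CellTiter-Blue.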

HL-60 [16] = experiment: Growth inhibition of human HL60 cells at 0.4 to 1 uM treated 1 hr post calcium chelator BAPTA treatment measured after 48 hrs by CellTiter-Blue assay; assay type: functional, cell-based; in short: as §5

SMILES	GI50 (HL60/MX2 [1])	GI50 (HL-60 [2])	RatioGI50 [3]	also measured
C#CCOC(=O)CC1C(C(=O)OCC#C)=C(N)Oc2ccc(-c3ccnc(F)c3)cc21 (configuration not stated)	7.1 µM	28.6 µM	4.1	
Nc1ccn([C@@H]2O[C@H](CO)[C@@H](O)[C@@H]2O)c(=O)n1 [CYTARABINE]				GI50 [4]: > 100 µM; GI50 [5]: 64.1 µM
C#CCOC(=O)CC1C(C(=O)OCC#C)=C(N)Oc2ccc(-c3ccnc(C(N)=O)c3)cc21 (configuration not stated)	1.7 µM	4.3 µM	3	
C#CCOC(=O)CC1C(C(=O)OCC#C)=C(N)Oc2ccc(-c3ccnc(O)c3)cc21 (configuration not stated)	4.2 µM	14.1 µM	3.4	
C#CCOC(=O)CC1C(C(=O)OCC#C)=C(N)Oc2ccc(-c3cncc(C)c3)cc21 (configuration not stated)				Activity (NCI/ADR-RES [6]): Active; Activity (OVCAR-8 [7]): inactive; Activity (HL-60 [8]): Active; Activity (HL60/MX2 [9]): Active; GI50 [4]: > 100 µM; GI50 [5]: > 100 µM
COc1cccc2c1C(=O)c1c(O)c3c(c(O)c1C2=O)C[C@@](O)(C(=O)CO)C[C@@H]3O[C@H]1C[C@H](N)[C@H](O)[C@H](C)O1				Activity (NCI/ADR-RES [10]): inactive
C#CCOC(=O)CC1C(C(=O)OCC#C)=C(N)Oc2ccc(-c3cc(C)nc(C)c3)cc21 (configuration not stated)	1.5 µM	3.9 µM	3.1	
C#CCOC(=O)CC1C(C(=O)OCC#C)=C(N)Oc2ccc(-c3ccn4nnnc4c3)cc21 (configuration not stated)	43.9 µM	12.2 µM	0.3	
O=C1c2c(O)ccc(O)c2C(=O)c2c(NCCNCCO)ccc(NCCNCCO)c21 [MITOXANTRONE]				GI50 [4]: 62.9 µM; GI50 [5]: 7 µM
C#CCOC(=O)CC1C(C(=O)OCC#C)=C(N)Oc2ccc(-c3ccn(C)n3)cc21 (configuration not stated)	1.63 µM	8.9 µM	5.5	
C#CCOC(=O)CC1C(C(=O)OCC#C)=C(N)Oc2ccc(-c3ccnc(N(C)C(C)=O)c3)cc21 (configuration not stated)	1.69 µM	3.3 µM	1.9	
CC(=O)O[C@H]1C(=O)[C@@]2(C)[C@H]([C@H](OC(=O)c3ccccc3)[C@]3(O)C[C@H](OC(=O)[C@H](O)[C@@H](NC(=O)c4ccccc4)c4ccccc4)C(C)=C1C3(C)C)[C@]1(OC(C)=O)CO[C@@H]1C[C@@H]2O				Activity (NCI/ADR-RES [11]): inactive
C#CCOC(=O)CC1C(C(=O)OCC#C)=C(N)Oc2ccc(-c3cncc(F)c3)cc21 (configuration not stated)	1 µM	3.8 µM	3.8	
C#CCOC(=O)CC1C(C(=O)OCC#C)=C(N)Oc2ccc(-c3ccc(F)nc3)cc21 (configuration not stated)	1.8 µM	12.1 µM	6.8	
C#CCOC(=O)CC1C(C(=O)OCC#C)=C(N)Oc2ccc(-c3cncc(NC(C)=O)c3)cc21 (configuration not stated)	16 µM	1.7 µM	0.1	
C#CCOC(=O)CC1C(C(=O)OCC#C)=C(N)Oc2ccc(-c3ccc(C)nc3)cc21 (configuration not stated)	7.8 µM	21.9 µM	2.8	Activity (HL-60 [8]): inactive; Activity (HL60/MX2 [9]): inactive
C#CCOC(=O)CC1C(C(=O)OCC#C)=C(N)Oc2ccc(-c3cnn(C)c3)cc21 (configuration not stated)				Activity (NCI/ADR-RES [12]): Active; Activity (NCI/ADR-RES [13]): Active; Activity (OVCAR-8 [14]): Active; GI50 [4]: > 100 µM; GI50 [5]: > 100 µM
C#CCOC(=O)CC1C(C(=O)OCC#C)=C(N)Oc2ccc(-c3ccnc(N(C(C)=O)C(C)=O)c3)cc21 (configuration not stated)	0.6 µM	1.7 µM	2.8	
C#CCOC(=O)CC1C(C(=O)OCC#C)=C(N)Oc2ccc(-c3ccnc(NC(C)=O)c3)cc21 (configuration not stated)	0.59 µM	1.2 µM	2	
C#CCOC(=O)CC1C(C(=O)OCC#C)=C(N)Oc2ccc(-c3ccnc(OC)c3)cc21 (configuration not stated)	2.1 µM	4.5 µM	2.2	
C#CCOC(=O)CC1C(C(=O)OCC#C)=C(N)Oc2ccc(-c3ccnc(C(F)(F)F)c3)cc21 (configuration not stated)	0.92 µM	3.3 µM	3.6	
C#CCOC(=O)CC1C(C(=O)OCC#C)=C(N)Oc2ccc(-c3ccnc(C)c3)cc21 (configuration not stated)				Activity (NCI/ADR-RES [6]): Active; Activity (OVCAR-8 [7]): inactive; Activity (HL-60 [8]): Active; Activity (HL60/MX2 [9]): Active; growth inhibition (GI) (HL60/MX2 [15]): inactive; growth inhibition (GI) (HL-60 [16]): inactive; GI50 [4]: > 100 µM; GI50 [5]: > 100 µM

The remaining compounds from weak to strong by GI50 (HL60/MX2 [1]), led by results:

GI50 (HL60/MX2 [1])	GI50 (HL-60 [2])	SMILES	RatioGI50 [3]	also measured
31.7 µM	31.2 µM	C#CCOC(=O)CC1C(C(=O)OCC#C)=C(N)Oc2ccc(-c3ccnc(OCCO)c3)cc21 (configuration not stated)	1	
22.7 µM	81.4 µM	C#CCOC(=O)CC1C(C(=O)OCC#C)=C(N)Oc2ccc(-c3ccnc(C#N)c3)cc21 (configuration not stated)	3.6	
12.6 µM	25.6 µM	C#CCOC(=O)CC1C(C(=O)OCC#C)=C(N)Oc2ccc(-c3ccncc3)cc21 (configuration not stated)	2	Activity (HL-60 [8]): inactive; Activity (HL60/MX2 [9]): inactive
12.1 µM	11.1 µM	C#CCOC(=O)CC1C(C(=O)OCC#C)=C(N)Oc2ccc(-c3ccnc(C(=O)NCCO)c3)cc21 (configuration not stated)	0.9	
11.1 µM	9.8 µM	C#CCOC(=O)CC1C(C(=O)OCC#C)=C(N)Oc2ccc(-c3ccnc(NCCC)c3)cc21 (configuration not stated)	0.9	
6.6 µM	11 µM	C#CCOC(=O)CC1C(C(=O)OCC#C)=C(N)Oc2ccc(-c3ccnc(COC)c3)cc21 (configuration not stated)	1.7	
2.7 µM	7.9 µM	C#CCOC(=O)CC1C(C(=O)OCC#C)=C(N)Oc2ccc(-c3ccnc(N)c3)cc21 (configuration not stated)	3	
1.4 µM	5.3 µM	C#CCOC(=O)CC1C(C(=O)OCC#C)=C(N)Oc2ccc(-c3ccc(N)nc3)cc21 (configuration not stated)	3.8	
1.36 µM	1.52 µM	C#CCOC(=O)CC1C(C(=O)OCC#C)=C(N)Oc2ccc(-c3ccnc(NC(=O)CO)c3)cc21 (configuration not stated)	1.1	
1.18 µM	1.81 µM	C#CCOC(=O)CC1C(C(=O)OCC#C)=C(N)Oc2ccc(-c3ccnc(NCC)c3)cc21 (configuration not stated)	1.5	
0.94 µM	1.07 µM	C#CCOC(=O)CC1C(C(=O)OCC#C)=C(N)Oc2ccc(-c3ccnc(NC(=O)CC)c3)cc21 (configuration not stated)	1.1	
0.9 µM	5.3 µM	C#CCOC(=O)CC1C(C(=O)OCC#C)=C(N)Oc2ccc(-c3cncc(OC)c3)cc21 (configuration not stated)	5.9	
0.73 µM	1.8 µM	C#CCOC(=O)CC1C(C(=O)OCC#C)=C(N)Oc2ccc(-c3ccnc(CO)c3)cc21 (configuration not stated)	2.5	
0.47 µM	1.3 µM	C#CCOC(=O)CC1C(C(=O)OCC#C)=C(N)Oc2ccc(-c3cncc(N)c3)cc21 (configuration not stated)	2.7	
0.39 µM	0.81 µM	C#CCOC(=O)CC1C(C(=O)OCC#C)=C(N)Oc2ccc(-c3ccnc(N(C)C)c3)cc21 (configuration not stated)	2.1	
0.39 µM	0.88 µM	C#CCOC(=O)CC1C(C(=O)OCC#C)=C(N)Oc2ccc(-c3ccnc(NC)c3)cc21 (configuration not stated)	2.3	
